The source of these data is PMC5908246 (Cell reports, 2018).

Data set [1] concerns the target Gcn4 tAD (residues 1–134) labeled with Oregon Green 488 (S. cerevisiae) (UniProt P03069). Put plainly: fluorescence polarisation. A general note: Polarisation of emitted light reports the rotation of a fluorescent probe.
Data set [2] has as its target Med15 activator-binding domain 1 (ABD1) (S. cerevisiae (yeast)) (UniProt P19659). Put plainly: ITC.
The target of data set [3] is Gcn4 N-terminal activation domain (nAD; residues 1–100) (S. cerevisiae) (UniProt P03069). Description: ITC. On the technique in general: ITC needs no label: the signal is the heat of the interaction.
Data set [4] has as its target Gcn4 cAD (residues 101–134) labeled with Oregon Green 488 (S. cerevisiae) (UniProt P03069). Put plainly: fluorescence polarisation.
The subject of a further data set is individual Med15 ABDs. Description: ITC and/or FP binding to individual Med15 ABDs. On the set-up: species or system S. cerevisiae. In a few lines: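 Med15 ABD and Gcn4 AD proteins came from E. coli BL21(DE3) RIL and were polished by size exclusion into 20 mM KH₂PO₄ (pH 7.5), 200 mM KCl; concentrations were set by UV-Vis. FP used Oregon Green 488-labelled Gcn4 peptides, with 15 Med15 concentrations (0–250 µM) against tAD and 0–225 µM ABD3 against cAD. FP data were fit to a one-site total binding model with a nonspecific term. ITC data were fit to a single-site model.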

Data set [5] concerns the target T1, Med15 ABD123 (Saccharomyces cerevisiae, UniProt P19659, DEL239-272/DEL373-483).
T1 sequence (P19659 with tags, fused parts or gaps DEL239-272/DEL373-483): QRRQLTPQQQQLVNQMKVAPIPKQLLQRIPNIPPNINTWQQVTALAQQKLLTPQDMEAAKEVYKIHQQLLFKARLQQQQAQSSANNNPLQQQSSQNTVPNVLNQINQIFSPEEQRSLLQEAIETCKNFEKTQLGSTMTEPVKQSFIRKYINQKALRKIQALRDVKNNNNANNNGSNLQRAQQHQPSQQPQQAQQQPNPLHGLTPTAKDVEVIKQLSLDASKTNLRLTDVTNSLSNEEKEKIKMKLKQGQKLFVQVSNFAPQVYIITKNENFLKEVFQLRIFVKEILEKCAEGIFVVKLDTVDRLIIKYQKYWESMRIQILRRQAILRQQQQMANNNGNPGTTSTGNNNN
Put plainly: Fluorescence polarization binding, Med15 ABD123. On the set-up: species or system S. cerevisiae. To be noted: tAD binding to ABD123. A digest of the protocol: (§1)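 Gcn4 tAD peptide labelled with Oregon Green 488 was titrated with 15 Med15 concentrations spanning 0–250 μM (ABD123 or KIX123). Proteins were in 20 mM KH2PO4 (pH 7.5), 200 mM KCl. Polarization was read on a Beacon 2000. Kd came from non-linear regression to a one-site total binding model (Bmax·X/(Kd+X) + NS·X + background).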

For another data set, the system named is Med15 KIX123. Description: Fluorescence polarization binding, Med15 KIX123. Also noted: species or system S. cerevisiae. To be noted: KIX123 vs ABD123. In a few lines: as §1
Data set [6] has as its target T2, Med15 ABD2 (Saccharomyces cerevisiae, UniProt P19659).
T2 sequence (P19659 277-368): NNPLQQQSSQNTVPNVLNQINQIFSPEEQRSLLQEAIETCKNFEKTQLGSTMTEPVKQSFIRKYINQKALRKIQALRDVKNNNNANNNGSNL
The conditions noted are these: FP; Oregon Green 488-labeled Gcn4 peptide; ref Herbig et al., 2010; cited from earlier work.

For a further data set, the target named is T3, Med15 KIX (Saccharomyces cerevisiae, UniProt P19659).
T3 sequence (P19659 6-91): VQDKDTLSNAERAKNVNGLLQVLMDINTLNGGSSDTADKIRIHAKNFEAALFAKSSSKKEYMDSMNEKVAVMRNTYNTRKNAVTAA
The conditions noted are these: FP; Oregon Green 488-labeled Gcn4 peptide; ref Herbig et al., 2010; cited from earlier work.

Data set [7] deals with T4, Med15 ABD1 (Saccharomyces cerevisiae, UniProt P19659).
T4 sequence (P19659 158-238 limits assumed): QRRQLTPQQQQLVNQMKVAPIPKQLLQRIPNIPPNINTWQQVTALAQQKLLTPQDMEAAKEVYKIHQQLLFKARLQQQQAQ
Description: ITC binding, Med15 ABD1. Also noted: species or system S. cerevisiae. The conditions noted are these: 200 mM KCl. A digest of the protocol:
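ITC was run on a MicroCal ITC200 in 20 mM KH2PO4 (pH 7.5), 200 mM KCl. Med15 ABD1 in the cell (0.150 mM) was titrated with Gcn4 nAD from the syringe (1.50 mM). Thermodynamic parameters came from a single binding site model fit.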

The target of data set [8] is T4, Med15 ABD1. Put plainly: NMR secondary structure propensity upon binding ABD1. To be noted: bound to ABD1; backbone chemical shifts, ncSPC; 25°C. On the set-up: species or system S. cerevisiae. A digest of the protocol:
(§2)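 ¹³C,¹⁵N-labelled Gcn4 nAD was titrated with unlabelled Med15 ABD at ~200 μM labelled sample. Bound-state assignments were checked by triple-resonance experiments. Secondary structure propensity came from backbone chemical shifts via ncSPC.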

Data set [9] deals with T4, Med15 ABD1. To be noted: FP; Oregon Green 488-labeled Gcn4 peptide; ref Herbig et al., 2010; cited from earlier work.
Data set [10] has as its target T2, Med15 ABD2. Put plainly: NMR secondary structure propensity upon binding ABD2. On the set-up: species or system S. cerevisiae. The conditions noted are these: bound to ABD2, saturating; backbone chemical shifts, ncSPC; 25°C. A digest of the protocol: as §2
The target of data set [11] is T1, Med15 ABD123. The conditions noted are these: FP; Oregon Green 488-labeled Gcn4 peptide; ref Herbig et al., 2010; cited from earlier work.
Data set [12] concerns the target T5, Med15 ABD3 (Saccharomyces cerevisiae, UniProt P19659).
T5 sequence (P19659 484-651): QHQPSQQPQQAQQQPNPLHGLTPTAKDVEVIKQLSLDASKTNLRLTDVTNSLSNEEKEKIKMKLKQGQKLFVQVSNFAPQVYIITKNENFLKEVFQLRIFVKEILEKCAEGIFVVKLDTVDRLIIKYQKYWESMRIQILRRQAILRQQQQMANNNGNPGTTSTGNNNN
To be noted: FP; Oregon Green 488-labeled Gcn4 peptide; ref Herbig et al., 2010; cited from earlier work.

Data set [13] has as its target T2, Med15 ABD2. Put plainly: ITC binding, Med15 ABD2. To be noted: 20 mM KH2PO4 (pH 7.5), 200 mM KCl, nAD 0.111 mM vs ABD2 1.60 mM, ABD2 0.224 mM vs cAD 2.35 mM, not measurable due to weak binding or low heats of binding. Also noted: species or system S. cerevisiae.
The target in data set [14] is T5, Med15 ABD3. Put plainly: ITC binding, Med15 ABD3. Also noted: species or system S. cerevisiae. The conditions noted are these: 20 mM KH2PO4 (pH 7.5), 200 mM KCl. In a few lines: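 ITC was run on a MicroCal ITC200 in 20 mM KH2PO4 (pH 7.5), 200 mM KCl. In one run, Gcn4 nAD in the cell (0.111 mM) was titrated with Med15 ABD3 from the syringe (1.12 mM). In the other, ABD3 in the cell (0.236 mM) was titrated with Gcn4 cAD (2.35 mM). Data were fitted with a single binding site model.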

The subject of data set [15] is Med15 KIX domain (in KIX123). Description: EDC crosslinking-MS, KIX123-tAD, links to KIX. It counts as binding, S. cerevisiae. To be noted: EDC 7.5 mM, Sulfo-NHS 2 mM, 2 hr, room temperature; Gcn4 1–140. In a few lines:
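Gcn4 AD and KIX123 were purified by size exclusion into PBS (pH 7.2) and cross-linked for 2 hr at room temperature. Samples were reduced (50 mM TCEP, 8 M urea, 37°C, 15 min), alkylated (15 mM iodoacetamide, dark, 37°C, 1 hr), diluted 10-fold in 100 mM ammonium bicarbonate and digested overnight at 37°C with trypsin (1:15 w/w). After C18 cleanup, peptides were run on an Orbitrap Elite with HCD and a 90 min 5–40% ACN gradient. pLink and Nexus searches used 5% FDR, and a crosslink required ≥4 consecutive b/y ions per peptide.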

The term Kd denotes a measure of binding affinity in units of concentration.

“Also recorded” adds a separate entry of the source. Read-outs that look alike come from different tables or passages of the source.

Molecule “Med15 activator-binding domain 2 (ABD2; residues 277–368) (from UniProt P19659 277-368) (domain or fragment)” had a Kd in [1] of 19.5 µM.

As to “Med15 158–651 Δ239–272, Δ373–483 (ABD123) (from UniProt P19659 158-651) (domain or fragment)”, the Kd in data set [1] amounted to 0.109 µM.

“Gcn4 N-terminal activation domain (nAD; residues 1–100) (from UniProt P03069 1-100) (domain or fragment)”: in [2], the Kd is 10.8 µM and the dH is 2.45 kcal/mol.

Turning to “Med15 activator-binding domain 3 (ABD3; Med15 484–651) (from UniProt P19659 484-651) (domain or fragment)”, the values for the Kd in data set [3], in data set [1] and in data set [4] were 23.9 µM, 4.4 µM and 13.9 µM, respectively. The dH in [3] was found to be 7.02 kcal/mol.

In data set [1], “Med15 activator-binding domain 1 (ABD1) (from UniProt P19659 158-238) (domain or fragment)” registered an equilibrium dissociation constant (Kd) of 2.66 µM.

B1: tAD: tandem AD polypeptide, Gcn4 residues 1–134 (1–140 in crosslinking) (protein, UniProt P03069 1-134, looked up, fragment)
chain: MSEYQPSLFALNPMGFSPLDGSKSTNENVSASTSTAKPMVGQLIFDKFIKTEEDPIIKQDTPSNLDFDFALPQTATAPDAKTVLPIPELDDAVVESFFSSSTDSTPMFEYENLEDNSKEWTSLFDNDIPVTTDD
Take B1: the “affinity for individual ABDs (in words)” value in the data set with individual Med15 ABDs is reported as “affinity close to the stronger of the individual nAD or cAD interactions”. For the same molecule, in the data set with Med15 ABD123 [5], the “higher affinity than the strongest piecemeal interaction” value is reported as “about 20 fold”. Further, the “increase of Gcn4 affinity by presence of KIX along with ABD1,2,3” value with Med15 KIX123 is recorded as ~ 30%.

B2: nAD: N-terminal activation domain of Gcn4, residues 1–100 (protein, UniProt P03069 1-100, looked up, fragment)
chain: MSEYQPSLFALNPMGFSPLDGSKSTNENVSASTSTAKPMVGQLIFDKFIKTEEDPIIKQDTPSNLDFDFALPQTATAPDAKTVLPIPELDDAVVESFFSS
For the molecule B2, the Kd is 21.8 ± 3.8 µM in the data set with Med15 ABD2 [6]; “neither nAD nor cAD showed detectable KIX binding; also recorded: unable to measure” with Med15 KIX; 10.8 ± 1.5 µM in the data set with Med15 ABD1 [7] (Microcal ITC200, 20 mM KH2PO4 (pH 7.5), cell ABD1 0.150 mM, syringe nAD 1.50 mM, single binding site model); 3.3 ± 0.5 µM with Med15 ABD1 [9]; 0.36 ± 0.02 µM in the data set with Med15 ABD123 [11]; 2.6 ± 0.4 µM with Med15 ABD3 [12]. In addition, the equilibrium dissociation constant (Kd) result was “unable to measure” in the data set with Med15 ABD2 [13] and 23.9 ± 2 µM in the data set with Med15 ABD3 [14] (nAD 0.111 mM vs ABD3 1.12 mM, ABD3 0.236 mM vs cAD 2.35 mM, single binding site model). Besides, the ΔH in the data set with Med15 ABD1 [7] (20 mM KH2PO4 (pH 7.5), nAD) is 2,454 ± 78 cal/mol; in the data set with Med15 ABD3 [14], 7,015 ± 221 cal/mol. The molecule also had a ΔS with Med15 ABD1 [7] (20 mM KH2PO4 (pH 7.5), nAD) of 31.0 cal/mol/deg. Besides, in the data set with Med15 ABD1 [8], the “helical content of the other three nAD hydrophobic clusters” value is reported as less than 20%. Also, the “helical content of C-terminal hydrophobic cluster (residues 94–98)” value with Med15 ABD2 [10] is reported as ~ 25%. The “crosslinks to Med15 KIX domain” value in data set [15] was “crosslinks extensively to Gcn4 in the large complex, mainly to nAD”.
